# Assay results: ChEMBL document CHEMBL1926577, “Novel 1,3,4-heterodiazole analogues: synthesis and in-vitro antitumor activity” (2012)
# Active and inactive are the calls of the source. The calls are words filed in the database; no cut-off is given here.
# What was measured:
# Format in all cases: functional
# SF-295 = experiment: Growth inhibition of human SF295 cells at 10 uM after 48 hrs by coulter counter method; conditions: SF-295, 48 h, read-out: GI
# How it was run: (§1)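 NCI 60-cell-line panel, single dose. Compound dissolved first in DMSO, then diluted in phosphate-buffered saline so that every final dilution held under 1% DMSO. Duplicate wells received cells at 6 × 10⁴ cells/ml. Controls held PBS/DMSO at the same dilution. Plates were incubated 48 h at 37 °C under 5% CO₂. Cells were then diluted 10-fold in saline and counted on a Coulter counter, with counts corrected for the dilution. Results are given as percent growth inhibition.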
# [1] = Growth inhibition of human CNS cancer cells after 48 hrs by coulter counter method; conditions: Cancer cell lines
# How it was run: (§2)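 NCI 60-line panel cells. Compound is dissolved in DMSO and diluted in phosphate-buffered saline, with final DMSO below 1%. It is added in duplicate wells to cultures at 6 × 10⁴ cells/ml and held at 37 °C, 5% CO₂, humidified, for 48 h. Cells are diluted 10-fold in saline, counted by Coulter counter and dilution-corrected. Vehicle controls contain PBS plus DMSO.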
# A549 = experiment: Growth inhibition of human A549 cells at 10 uM after 48 hrs by coulter counter method; conditions: A549, 48 h, read-out: GI; how it was run: as §1
# MDA-MB-435 = experiment: Growth inhibition of human MDA-MB-435 cells at 10 uM after 48 hrs by coulter counter method; conditions: MDA-MB-435, 48 h, read-out: GI; how it was run: as §1
# SF-268 = experiment: Growth inhibition of human SF268 cells at 10 uM after 48 hrs by coulter counter method; conditions: SF-268, 48 h, read-out: GI; how it was run: as §1
# NCI-H322M = experiment: Growth inhibition of human NCI-H322M cells at 10 uM after 48 hrs by coulter counter method; conditions: read-out: GI; how it was run: as §1
# [2] = Growth inhibition of human ovarian cancer cells after 48 hrs by coulter counter method; conditions: Cancer cell lines; how it was run: as §2
# ACHN = experiment: Growth inhibition of human ACHN cells at 10 uM after 48 hrs by coulter counter method; conditions: read-out: GI; how it was run: as §1
# OVCAR-8 = experiment: Growth inhibition of human OVCAR8 cells at 10 uM after 48 hrs by coulter counter method; conditions: OVCAR-8, 48 h, read-out: GI; how it was run: as §1
# UACC-62 = experiment: Growth inhibition of human UACC62 cells at 10 uM after 48 hrs by coulter counter method; conditions: UACC-62, 48 h, read-out: GI; how it was run: as §1
# K562 = experiment: Growth inhibition of human K562 cells at 10 uM after 48 hrs by coulter counter method; conditions: K562, 48 h, read-out: GI; how it was run: as §1
# HCT-116 = experiment: Growth inhibition of human HCT116 cells at 10 uM after 48 hrs by coulter counter method; conditions: HCT-116, 48 h, read-out: GI; how it was run: as §1
# LOX IMVI = experiment: Growth inhibition of human LOXIMVI cells at 10 uM after 48 hrs by coulter counter method; how it was run: as §1
# SN12C = experiment: Growth inhibition of human SN12C cells at 10 uM after 48 hrs by coulter counter method; conditions: read-out: GI; how it was run: as §1
# NSCLC = experiment: Growth inhibition of human NSCLC cells after 48 hrs by coulter counter method; how it was run: as §2
# TK-10 = experiment: Growth inhibition of human TK10 cells at 10 uM after 48 hrs by coulter counter method; conditions: TK-10, 48 h, read-out: GI; how it was run: as §1
# RPMI-8226 = experiment: Growth inhibition of human RPMI8226 cells at 10 uM after 48 hrs by coulter counter method; conditions: RPMI-8226, 48 h, read-out: GI; how it was run: as §1
# EKVX = experiment: Growth inhibition of human EKVX cells at 10 uM after 48 hrs by coulter counter method; conditions: read-out: GI; how it was run: as §1
# [3] = read-out: LC50 (the source's name)
compound,measurement,setting,value
O=C1CN2N=C(c3ccccc3)SC2=N1,inhibition of growth at 10 µM,SF-295,90.6%
same,GI50,[1],8.7 µM
same,TGI,[1],18.8 µM
same,CC50,[1]; [3],51.3 µM
same,inhibition of growth at 10 µM,A549,39.2%
same,inhibition of growth at 10 µM,MDA-MB-435,30.4%
same,inhibition of growth at 10 µM,SF-268,20%
same,inhibition of growth at 10 µM,NCI-H322M,22.1%
same,GI50,[2],7.7 µM
same,TGI,[2],33.5 µM
same,CC50,[2]; [3],83.9 µM
same,inhibition of growth at 10 µM,ACHN,29.5%
same,inhibition of growth at 10 µM,OVCAR-8,35.3%
same,inhibition of growth at 10 µM,UACC-62,27.8%
same,inhibition of growth at 10 µM,K562,34.8%
same,inhibition of growth at 10 µM,HCT-116,42.6%
same,growth inhibition (GI),LOX IMVI,Active
same,inhibition of growth at 10 µM,SN12C,32.9%
same,GI50,NSCLC,9.7 µM
same,TGI,NSCLC,20.7 µM
same,CC50,NSCLC; [3],55.7 µM
same,inhibition of growth at 10 µM,TK-10,25.4%
same,inhibition of growth at 10 µM,RPMI-8226,72.2%
same,inhibition of growth at 10 µM,EKVX,94.5%
